KCNQ1 block: human KCNQ1 channel inhibition. P51787. CHO-K1 KCNQ1, FluxOR thallium flux fluorescence; active compounds read high. B-score at 10 µM. actives 1.3% (n = 310,000);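 active = compounds whose thallium flux B-score, printed positive for inhibition, exceeds three library SD while starting fluorescence stays within three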;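 note: channel opened by potassium depolarization with thallium stimulus after 20 min compound exposure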
hERG protect: hERG (human) protection from proarrhythmic block; CHO-hERG, FluxOR thallium flux, dofetilide IC70 present; actives 0.51% (n = 310,000); activation (rescue from dofetilide block), less the hit threshold, % at 10 µM; Q12809; AID 1511;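 active = activation above the mean of controls blocked by dofetilide plus 5 SD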;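 note: thallium influx through hERG after potassium depolarization seen as dye fluorescence rise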
KCNK3 block: human KCNK3 channel inhibition, primary screen; O14649; CHO-KCNK3 thallium flux, FluxOR fluorescence; active compounds read low; B-score at 10 µM; actives 0.84% (n = 340,000); AID 602410;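 active = B-score under library mean minus 4 SD, starting fluorescence ratio at most library mean plus 5 SD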;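 note: more negative B-score means stronger inhibition of thallium flux through KCNK3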
Kir21 inh: inhibitors of mouse Kir2.1 inward-rectifier potassium channel; HEK293-Kir2.1, FluxOR thallium flux fluorescence; active compounds read low; B-score at 10 µM; actives 0.85% (n = 310,000);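 active = fluorescence ratio B-score at or below minus 3 SD of library scores, with starting-brightness B-score within 2 SD, cut at about -4.2 in these data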;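 note: channel flux triggered by added potassium and thallium sulfate stimulus; B-score of peak minus minimum fluorescence over baseline after thallium stimulus; more negative B-score means stronger Kir2.1 block with less thallium influx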
Target sequence (P35561 whole entry, looked up): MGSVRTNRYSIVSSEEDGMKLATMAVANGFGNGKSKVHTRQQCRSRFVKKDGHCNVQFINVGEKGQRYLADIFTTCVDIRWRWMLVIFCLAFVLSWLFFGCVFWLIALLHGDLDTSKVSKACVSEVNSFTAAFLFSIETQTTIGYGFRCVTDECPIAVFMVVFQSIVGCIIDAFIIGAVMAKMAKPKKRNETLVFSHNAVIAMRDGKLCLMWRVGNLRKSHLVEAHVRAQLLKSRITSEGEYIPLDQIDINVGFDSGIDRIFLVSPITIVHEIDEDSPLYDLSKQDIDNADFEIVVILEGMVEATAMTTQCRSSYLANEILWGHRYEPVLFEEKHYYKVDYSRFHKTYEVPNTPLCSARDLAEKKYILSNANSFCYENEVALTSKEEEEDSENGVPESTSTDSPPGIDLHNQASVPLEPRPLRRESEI
KCNK9 block: human KCNK9 channel inhibition; Q9NPC2; HEK293 KCNK9, FluxOR thallium flux fluorescence; active compounds read low; B-score at 10 µM; actives 1.2% (n = 310,000); AID 488922;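 active = ratio B-score over 3 SD below the library mean, with starting fluorescence within 5 SD of its mean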;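 note: negative B-score means less thallium flux so channel inhibition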
KCNQ1 act: potentiates or activates the human KCNQ1 potassium channel. AID 2648. B-score at 10 µM. P51787. CHO-K1 KCNQ1, thallium flux FluxOR fluorescence; active compounds read high. actives 0.35% (n = 310,000);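 active = fluorescence ratio B-score, a plate-corrected score, at least three library SD, with initial intensity B-score within 5 SD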
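Assay system: stable KCNQ1 CHO-K1 line; medium: assay buffer, equal DMSO in all wells; timing: 90 min dye loading and 20 min compound exposure, both at room temperature; technique: kinetic FluxOR thallium fluorescence, 10-s 1-Hz baseline, 110-s post-stimulus read; read-out basis: B score of baseline-normalized fluorescence ratio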
KCNK9 inh conf: human KCNK9 inhibitor confirmation. shares compounds with KCNK9 block. HEK293 KCNK9 cells, FluxOR thallium flux fluorescence. inhibition, % at 10 µM. actives 43% (n = 4,900). AID 492992;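 active = thallium signal inhibited by more than 5 SD of the compound-free buffer control wells, on both duplicate plates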
Kir2-1 spec: tests whether KCNK9 modulators also affect mouse Kir2.1; Kir2.1 cells, FluxOR thallium flux fluorescence; shares compounds with KCNK9 block; actives 4% (n = 4,900); inhibition, % at 10 µM;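 active = thallium signal drop more than 5 SD beyond the mean of the no-compound control wells, seen in both duplicate plates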;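 note: signal is fluorescence rise after thallium addition divided by baseline fluorescence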
HEK293 Tl ctr: second counter-screen for KCNK9 modulators: effect in non-induced cells; shares compounds with KCNK9 block; non-induced KCNK9-HEK293, FluxOR thallium flux; inhibition, % at 10 µM; AID 492997; actives 40% (n = 4,900);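 active = thallium signal drop beyond 5 SD of the untreated control mean, on both duplicate plates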
KCNK3 confirm: confirmation of human KCNK3 two-pore domain potassium channel inhibitors | shares compounds with KCNK3 block | CHO-KCNK3 thallium flux, FluxOR fluorescence; 0% buffer, 100% carvedilol maximal block | ratio percent of control, % at 10 µM | actives 99% (n = 2,400);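 active = ratio percent of control, averaged over triplicates, above buffer control mean plus 5 SD, cut at about 64% in these data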;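 note: ratio is the fluorescence rise from min to max over baseline after thallium stimulus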
KCNK3 uninduced: KCNK3 inhibitor counter-screen hit in non-induced cells. non-induced KCNK3 parental cells, FluxOR thallium flux; active compounds read low. AID 651747. shares compounds with KCNK3 block. thallium flux ratio (lower = more inhibition) at 10 µM. actives 40% (n = 2,400);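 active = thallium flux ratio, averaged over three wells, more than 5 SD below the buffer control mean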;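 note: host cells are CHO cells without KCNK3 induction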
Numbers stand for hits; 0 = inactive; - = no result given. Only some compounds are listed: those with a hit (about 3.7% of all), similar ones and a draw of the others.

SMILES	KCNQ1 block	hERG protect	KCNK3 block	Kir21 inh	KCNK9 block	KCNQ1 act	KCNK9 inh conf	Kir2-1 spec	HEK293 Tl ctr	KCNK3 confirm	KCNK3 uninduced
Cc1ccc(C)c(NC(=S)N2CCC(NC(=O)c3ccc(F)cc3)CC2)c1	0	0	0	0	0	0	-	-	-	-	-
O=C(Nc1ccn(CCCNCC2CCCO2)c(=O)n1)OCc1ccccc1 (stereo not given)	-	-	0	-	-	-	-	-	-	-	-
Cc1ccc(C(=O)NCc2ccco2)cc1S(=O)(=O)N1CCCCC1	0	0	0	0	0	0	-	-	-	-	-
N=c1c2c(-c3ccccc3)c(-c3ccccc3)n(Cc3ccco3)c2ncn1Cc1ccco1	11	0	-14.5	-9.83	-8.67	0	54.5%	45.5%	31.0%	110.3	0.153
O=C(O)Cc1ccc(O)c(O)c1	0	0	0	0	0	0	-	-	-	-	-
O=C(CSCc1ccc(Cl)cc1)Nc1ccc(S(=O)(=O)N2CCCCCC2)cc1	0	0	0	0	0	0	0	0	0	-	-
O=C1NC(c2ccccc2)=NC1(NS(=O)(=O)c1ccccc1)C(F)(F)F (stereo not given)	0	0	0	0	0	0	-	-	-	-	-
COc1ccccc1OCC(=O)Nc1cccc(-c2nnc(-c3ccco3)o2)c1	0	0	-10.2	0	-8.6	0	31.0%	0	0	102.7	0
O=C(N/N=C/c1ccccc1)c1sccc1OCc1ccc(F)cc1	0	0	-9.5	0	-15	0	65%	0	41%	109	0
Cc1ccc(N2CCN(C(=O)c3cn(CC4CCCCC4)nn3)C(C)C2)cc1 (stereo not given)	0	0	0	0	0	0	-	-	-	-	-
Cc1ccc(CNC(=O)c2ccc(Cl)c(S(=O)(=O)N3CCCCC3)c2)cc1	-	-	0	-	-	-	-	-	-	-	-
CC(Oc1ccc(Cl)cc1Cl)c1nc(-c2ccc(NC(=O)c3ccco3)cc2)no1 (stereo not given)	0	0	-8.83	0	-13	0	53.0%	0	34.5%	121.0	0.147
O=C/C(=C\Nc1ccccn1)c1nc2cc(Cl)ccc2o1	0	0	0	0	-8.46	0	35.0%	0	0	114.3	0
CC(C)(C)c1cc(NC(=O)COC(=O)c2nccnc2N)n(-c2ccccc2)n1	0	0	-9.08	0	-8.62	0	51.5%	0	31.5%	94.3	0
O=C(c1cccc(C(F)(F)F)c1)C1CCCN(Cc2ccc(OCCO)cc2)C1 (stereo not given)	0	0	0	0	0	0	-	-	-	-	-
CCOC(=O)Cn1cnc2scc(-c3ccc(C)c(C)c3)c2c1=O	0	0	0	0	0	0	0	0	0	-	-
Cc1c(C(=O)c2ccc(Cl)c(Cl)c2)cnc2cc3c(cc12)OCO3	0	0	-11	0	-9.9	0	73%	0	44%	100	0
COc1ccccc1OCCCN1C(=O)C(=O)c2cccc(C)c21	0	0	-10	0	-12	0	49%	0	0	112	0
CCOC(=O)c1nn(-c2cccc(Cl)c2)c2nc(Nc3ccccc3)cc(=O)n12	0	0	0	0	0	0	-	-	-	-	-
COCCn1c(SCCOc2ccccc2)nc2ccccc2c1=O	0	0	-9.03	0	-10.7	0	37.5%	0	46.5%	114.3	0.143

Assay outcomes deposited in PubChem BioAssay by Johns Hopkins Ion Channel Center.
